Source: ChEMBL document CHEMBL1799918, “Growth inhibitory activities of oxyprenylated and non-prenylated naturally occurring phenylpropanoids in cancer cell lines” (Bioorg Med Chem Lett, 2011)

Tests used:
[1] = tested on: PC-3; test: Cytotoxicity against human PC3 cells after 72 hrs by MTT assay; assay type: functional, cell-based; details: PC-3, 72 h
Method in brief: (§1)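 MTT colorimetric assay on human cancer cell lines; IC50 growth inhibitory concentration determined in vitro for each compound.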

[2] = Cytotoxicity against human U373 cells after 72 hrs by MTT assay; assay type: functional, cell-based, U-373MG ATCC; details: U373 MG; method in brief: as §1
[3] = tested on: LoVo; test: Cytotoxicity against human LoVo cells after 72 hrs by MTT assay; assay type: functional, cell-based; method in brief: as §1
[4] = tested on: A549; test: Cytotoxicity against human A549 cells after 72 hrs by MTT assay; assay type: functional, cell-based; details: A549, 72 h; method in brief: as §1
[5] = tested on: SK-MEL-28; test: Cytotoxicity against human SK-MEL-28 cells after 72 hrs by MTT assay; assay type: functional, cell-based; details: SK-MEL-28, 72 h; method in brief: as §1
[6] = Cytotoxicity against human OE21 cells after 72 hrs by MTT assay; assay type: functional, cell-based; details: OE21, 72 h; method in brief: as §1
[7] = Induction of human U373 cell death assessed as morphological changes at MTT assay-related IC50 after 72 hrs by quantitative video microscopy; assay type: functional, U-373MG ATCC
[8] = Cytotoxicity against human U373 cells assessed as growth inhibition at MTT assay-related IC50 by quantitative video microscopy relative to control; assay type: functional, U-373MG ATCC
[9] = Cytostatic activity against human U373 cells assessed as growth inhibition at MTT assay-related IC50 by quantitative video microscopy relative to control; assay type: functional, U-373MG ATCC

SMILES | IC50 [1] [µM] | IC50 [2] [µM] | IC50 [3] [µM] | IC50 [4] [µM] | IC50 [5] [µM] | IC50 [6] [µM] | Activity [7] [%] | growth inhibition (GI) [8] [%] | growth inhibition (GI) [9] [%]
COc1cc(/C=C/CO)cc(OC)c1O | > 100 | > 100 | > 100 | > 100 | > 100 | 80 |  |  | 
COc1cc(/C=C/C=O)cc(OC)c1OC/C=C(\C)CCC=C(C)C [NELUMAL A] | 39 | 8 | 23 | 71 | 26 | 27 | 100 | 80 | 
CC(C)=CCOc1ccc2ccc(=O)oc2c1 [7-PRENYLOXYCOUMARIN] | > 100 | > 100 | 82 | > 100 | > 100 | 79 |  |  | 
COc1cc(/C=C/C(=O)O)ccc1OC/C=C(\C)CCC=C(C)C | > 100 | > 100 | > 100 | > 100 | > 100 | > 100 |  |  | 
CC(=O)c1ccc(O)cc1O | > 100 | > 100 | 97 | > 100 | > 100 | 45 |  |  | 
CC(=O)c1c(O)cc(OC/C=C(\C)CCC=C(C)C)cc1O | 48 | 29 | 35 | 34 | 40 | 34 | 15 | 80 | 
COc1cc(/C=C/CO)ccc1OC/C=C(\C)CCC=C(C)C | 21 | 25 | 27 | 29 | 31 | 23 | 41 | 80 | 
COc1cc(/C=C/C=O)ccc1O [CONIFERYL ALDEHYDE] | 35 | 28 | 23 | 59 | 33 | 29 | 13 |  | 50
CC(=O)c1c(O)cc(O)cc1O [2,4,6-TRIHYDROXYACETOPHENONE] | > 100 | > 100 | 90 | 100 | > 100 | 42 |  |  | 
COc1c(OCC=C(C)C)ccc2ccc(=O)oc12 [LACINARTIN] | 46 | 70 | 40 | 95 | > 100 | > 100 | 37 | 80 | 
O=C(/C=C/c1ccc(O)cc1)c1ccc(O)cc1O [ISOLIQUIRITIGENIN] | 99 | 68 | 57 | 85 | 75 | 48 | 7 |  | 60
CC(C)=CCC/C(C)=C/COc1cc(O)c2c(c1)C(=O)c1cc(C)cc(O)c1C2=O | 30 | 18 | 14 | 32 | 40 | > 100 | 100 | 90 | 
CC(C)=CCOc1cc(O)c2c(c1)C(=O)c1cc(C)cc(O)c1C2=O [MADAGASCIN] | 6 | 5 | 8 | 20 | 7 | 10 | 95 | 80 | 
CC(=O)c1ccc(OCC=C(C)C)cc1O | > 100 | > 100 | > 100 | > 100 | > 100 | > 100 |  |  | 
COc1cc(/C=C/CO)cc(OC)c1OCC=C(C)C | > 100 | > 100 | > 100 | > 100 | > 100 | > 100 |  |  | 
COc1cc(/C=C/CO)cc(OC)c1OC/C=C(\C)CCC=C(C)C [NELUMOL A] | 40 | 42 | 38 | 76 | 72 | 39 | 17 | 80 | 
CC(C)=CCOc1ccc(C(=O)/C=C/c2ccccc2)c(O)c1 [CORDOIN] | 71 | 53 | 58 | 54 | 81 | 39 | 88 | 95 | 
CC(=O)c1ccc(OC/C=C(\C)CCC=C(C)C)cc1O | 27 | 48 | 38 | 51 | 44 | 37 | 17 | 80 | 
CC(C)=CCC/C(C)=C/COc1ccc(/C=C/C(=O)O)cc1 | > 100 | > 100 | > 100 | > 100 | > 100 | > 100 |  |  | 

SMILES | IC50 [1] [µM] | IC50 [2] [µM] | IC50 [3] [µM] | IC50 [4] [µM] | IC50 [5] [µM] | IC50 [6] [µM] | Activity [7] [%] | growth inhibition (GI) [8] [%] | growth inhibition (GI) [9] [%]
COc1cc(/C=C/C=O)ccc1OC/C=C(\C)CCC=C(C)C | 24 | 7 | 12 | 5 | 28 | 34 | 26 | 80 | 
CC(C)=CCOc1ccc(C(=O)O)cc1 [VALENCIC ACID] | > 100 | > 100 | > 100 | > 100 | > 100 | > 100 |  |  | 
CC(=O)c1c(O)cc(OC/C=C(\C)CC/C=C(\C)CCC=C(C)C)cc1O | 38 | 33 | 32 | 26 | 33 | 18 | 42 | 70 | 
CC(C)=CCC/C(C)=C/CC/C(C)=C/COc1ccc2ccc(=O)oc2c1 [UMBELLIPRENIN] | 75 | 72 | 50 | 71 | 66 | 30 | 40 | 90 | 
COc1cc(C(=O)O)ccc1OCC=C(C)C | > 100 | > 100 | > 100 | > 100 | > 100 | > 100 |  |  | 
CC(C)=CCOc1ccc(C(=O)/C=C/c2ccc(O)cc2)c(O)c1 | > 100 | 87 | 57 | 66 | > 100 | 58 | 17 | 70 | 
O=c1ccc2ccc(O)cc2o1 [UMBELLIFERONE] | > 100 | > 100 | 97 | > 100 | > 100 | 33 |  |  | 
O=C(/C=C/c1ccccc1)c1ccc(O)cc1O [2',4'-DIHYDROXYCHALCONE] | > 100 | > 100 | 81 | > 100 | 75 | 49 |  |  | 
COc1cc(C(=O)O)ccc1O [VANILLIC ACID] | > 100 | > 100 | 91 | > 100 | > 100 | 61 |  |  | 
O=C(O)/C=C/c1ccc(O)cc1 [COUMARIC ACID] | > 100 | > 100 | 82 | > 100 | > 100 | 66 |  |  | 
CC(C)=CCC/C(C)=C/COc1ccc2ccc(=O)oc2c1 [AURAPTENE] | 65 | 82 | 66 | 82 | 87 | 58 | 58 | 90 | 
COc1cc(/C=C/CO)ccc1O [CONIFERYL ALCOHOL] | 84 | 97 | 64 | 85 | > 100 | 60 | 26 | 80 | 
O=C(O)c1ccc(O)cc1 [PARABEN] | > 100 | > 100 | 94 | > 100 | > 100 | 71 |  |  | 
CC(C)=CCOc1ccc2ccc(=O)oc2c1O | > 100 | > 100 | 92 | > 100 | > 100 | > 100 |  |  | 
COc1cc(/C=C/C(=O)O)ccc1OCC=C(C)C [BOROPINIC ACID] | > 100 | > 100 | > 100 | > 100 | > 100 | > 100 |  |  | 
COc1cc(/C=C/C=O)cc(OC)c1O | 63 | 56 | 33 | > 100 | 66 | 39 | 2 |  | 50
Cc1cc(O)c2c(c1)C(=O)c1cc(O)cc(O)c1C2=O [EMODIN] | 35 | 31 | 27 | 28 | 35 | 29 | 99 | 90 | 
COc1cc(/C=C/C(=O)O)ccc1O [FERULATE] | > 100 | > 100 | 95 | > 100 | > 100 | 68 |  |  | 
COc1cc(/C=C/C=O)cc(OC)c1OCC=C(C)C | 28 | 30 | 31 | 68 | 32 | 29 | 100 | 90 | 
